# According to paper PMC3500602 (Free radical research, 2011):
# How the values were obtained:
# [1] = Metal-centered reduction potential E1/2 for Mn^IIIP/Mn^IIP redox couple; assay type: physicochemical
# SOD-deficient E. coli = conditions: cited from earlier work; for efficacy in protecting SOD-deficient E. coli: ortho vs meta
# [2] = tested on: human epithelial colorectal adenocarcinoma Caco-2; test: WST-1-based cytotoxicity assay, Caco-2; assay type: cell-based; conditions: read-out: IC50 values for MnPs in the absence of ascorbate; Caco-2, 96 h, WST-1, no ascorbate
# [3] = cited from earlier work; for SOD activity log kcat (O2^·−): cyt c assay, 0.05 M phosphate buffer, pH 7.8, 25 ± 1°C
# [4] = tested on: four tumour cell lines (Caco-2, HCT116, 4T1 and Hela); test: WST-1-based cytotoxicity assay, statements across the four tumour cell lines; conditions: for cytotoxicity relative to MnTnHex-2-PyP^5+ in the presence of ascorbate: slopes of curves in Figure 5; for effect of low levels on the cell: Figures 5 and 6; for toxicity of MnP in its own right: absence of ascorbate, 30 µM MnP, HCT116, 4T1, Hela
# [5] = cited from earlier work
# [6] = plastic-backed silica-gel TLC plates, 1:1:8 = KNO3(sat):H2O:CH3CN; cited from earlier work
# [7] = tested on: HCT116 human colorectal carcinoma cells; test: Clonogenic assay, HCT116; assay type: cell-based; conditions: HCT116, ascorbate 0.5 mM or MnTnHex-2-PyP^5+ 15 and 30 µM alone, 24 h
# 4T1 tumour cells = test: LCMS/MS analysis of MnTnHex-2-PyP^5+ levels in 4T1 cells; assay type: in vitro ADME, mouse
# Procedure, shortened: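 4T1 cells at 1,440,000 per plate in 10 mL DMEM (high glucose, 10% FBS), attached 24 h (~80% confluence), then given 0.5 or 1 mM ascorbate, 5, 15 or 30 µM porphyrin, or combinations, for 24 h. PBS-rinsed, RIPA-lysed on ice, sonicated, spun; lysate porphyrin by LC-MS/MS normalised to Bradford protein. Intracellular concentration calculated assuming 2.19 µL cell volume/mg protein.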
# [8] = tested on: 4T1 mouse breast carcinoma cells; test: Clonogenic assay, 4T1; assay type: cell-based; conditions: 4T1, ascorbate 1 mM or MnTnHex-2-PyP^5+ 15 and 30 µM alone, 24 h
# [9] = MnTnHex-2-PyP^5+ levels in tumour and muscle by LCMS/MS; assay type: in vivo, Balb/c mice
# Procedure, shortened: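 Female Balb/c mice (6–8 weeks, ~22 g) bearing subcutaneous flank 4T1 tumours (10^6 cells), treated from ~200 mm3 for 15 days with porphyrin 1 mg/kg twice daily sc, with or without sodium ascorbate 2 g/kg twice daily ip given 1 h later. Tumour and opposite-leg muscle homogenised, deproteinised with 1% acetic acid in methanol, dried, reconstituted; porphyrin by LC-MS/MS, µM in homogenate.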
# [10] = n-octanol-water partition coefficient, log Pow; assay type: physicochemical
# Caco-2 cells = test: Identification of species involved in cytotoxicity; assay type: cell-based, human
# Procedure, shortened: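 Caco-2 cells at 10,000/well in alpha-MEM with 10% FBS; after 24 h at 37°C, 5% CO2, exposed to 30 µM Mn porphyrin, 3.3 mM ascorbate or both, with or without 1,500 units/mL catalase or 5 mM mannitol, for 96 h. Cells PBS-washed, WST-1 added for 2 h at 37°C, A450/595 read, % viability versus no-drug cells after cell-free blank subtraction.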
# [11] = Rate constant for the oxidation of Mn^IIP with oxygen; conditions: estimated from Mn^IITM-4-PyP^4+ value and structure-activity relationship
smiles,measurement,setting,value
"CC[n+]1ccccc1-c1c2nc(c(-c3cccc[n+]3CC)c3ccc([n-]3)c(-c3cccc[n+]3CC)c3nc(c(-c4cccc[n+]4CC)c4ccc1[n-]4)C=C3)C=C2.[Mn+3] [MnTE-2-PyP^5+, Mn(III) meso-tetrakis(N-ethylpyridinium-2-yl)porphyrin]",E1/2 difference relative to MnTnHex-2-PyP^5+ (less positive / more negative),[1],~ 100 mV
same,efficacy in protecting SOD-deficient E. coli,SOD-deficient E. coli,equally efficacious
same,IC50,[2],470 µM
same,fold more potent SOD mimic than meta MnTE-3-PyP^5+,[3],10 fold
same,SOD activity log kcat (O2^·−),[3],7.76
same,cytotoxicity relative to MnTnHex-2-PyP^5+ in the presence of ascorbate,"[4]; 4T1, Hela",more cytotoxic
same,cytotoxicity relative to MnTnHex-2-PyP^5+ in the presence of ascorbate,"[4]; HCT116, Caco-2",equally
same,effect of low levels on the cell,[4],beneficial
"CC[n+]1cccc(-c2c3nc(c(-c4ccc[n+](CC)c4)c4ccc([n-]4)c(-c4ccc[n+](CC)c4)c4nc(c(-c5ccc[n+](CC)c5)c5ccc2[n-]5)C=C4)C=C3)c1.[Mn+3] [MnTE-3-PyP^5+, Mn(III) meso-tetrakis(N-ethylpyridinium-3-yl)porphyrin, reference compound]",fold more lipophilic than ortho MnTE-2-PyP^5+,[5],10 fold
same,fold more accumulation within E. coli cell than MnTE-2-PyP^5+,SOD-deficient E. coli,10 fold
same,efficacy in protecting SOD-deficient E. coli,SOD-deficient E. coli,equally efficacious
"C[n+]1ccc(-c2c3nc(c(-c4cc[n+](C)cc4)c4ccc([n-]4)c(-c4cc[n+](C)cc4)c4nc(c(-c5cc[n+](C)cc5)c5ccc2[n-]5)C=C4)C=C3)cc1.[Mn+3] [MnTM-4-PyP^5+, Mn(III) meso-tetrakis(N-methylpyridinium-4-yl)porphyrin, reference compound]",SOD activity log kcat (O2^·−),[3],6.58
same,Lipophilicity Rf,[6],0.064
"CCCCCC[n+]1ccccc1-c1c2nc(c(-c3cccc[n+]3CCCCCC)c3ccc([n-]3)c(-c3cccc[n+]3CCCCCC)c3nc(c(-c4cccc[n+]4CCCCCC)c4ccc1[n-]4)C=C3)C=C2.[Mn+3] [MnTnHex-2-PyP^5+, Mn(III) meso-tetrakis(N-n-hexylpyridinium-2-yl)porphyrin]","ability to produce colonies, single agent",[7],did not affect
same,MnP concentration in the cells relative to the medium,4T1 tumour cells; 30 µM MnP in medium,~ 4 times
same,more MnP found within cells with MnP/ascorbate compared to MnP alone,"4T1 tumour cells; 4T1 cells, depending on concentrations of ascorbate and porphyrin",≤ 29%
same,"ability to produce colonies, single agent",[8],did not affect
same,IC50,[2],170 µM
same,SOD activity log kcat (O2^·−),[3],7.48
same,toxicity of MnP in its own right,[4],exerted toxicity
same,enhancement of MnP accumulation by ascorbate in muscle,"[9]; MnP/ascorbate vs MnP treated mice, muscle",54%
same,enhancement of MnP accumulation by ascorbate in tumour,"[9]; MnP/ascorbate vs MnP treated mice, tumour",33%
same,accumulation in tumour relative to muscle from the opposite leg,"[9]; MnTnHex-2-PyP^5+ 1 mg/kg twice daily sc, tissue homogenates",higher accumulation in tumour
"CCCCCC[n+]1cccc(-c2c3nc(c(-c4ccc[n+](CCCCCC)c4)c4ccc([n-]4)c(-c4ccc[n+](CCCCCC)c4)c4nc(c(-c5ccc[n+](CCCCCC)c5)c5ccc2[n-]5)C=C4)C=C3)c1.[Mn+3] [MnTnHex-3-PyP^5+, Mn(III) meso-tetrakis(N-n-hexylpyridinium-3-yl)porphyrin]",E1/2 difference relative to MnTE-2-PyP^5+ (more negative),[1],~150 mV
same,E1/2 difference relative to MnTnHex-2-PyP^5+ (less positive / more negative),[1],~ 250 mV
same,fold more lipophilic than MnTnHex-2-PyP^5+,[10],~ 10 fold
same,toxicity of MnP by itself to Caco-2 cells,"Caco-2 cells; Caco-2, 30 µM MnP, no ascorbate, Figure 9",less toxic
same,effect of mannitol on cytotoxicity,"Caco-2 cells; Caco-2, 5 mM mannitol, 4 days",blocked significantly
same,accumulation within E. coli cell relative to MnTnHex-2-PyP^5+,SOD-deficient E. coli; absence of exogenous reductant,several-fold more
same,IC50,[2],140 µM
same,SOD activity log kcat (O2^·−),[3],6.64
same,toxicity of MnP in its own right,[4],not significantly toxic
same,effect of low levels on the cell,[4],beneficial
CC[n+]1ccccc1-c1c2nc(c(-c3cccc[n+]3CC)c3ccc([n-]3)c(-c3cccc[n+]3CC)c3nc(c(-c4cccc[n+]4CC)c4ccc1[n-]4)C=C3)C=C2.[Mn+2] [Mn^IITE-2-PyP^4+],rate constant for the reaction with O2,[11],80000 M⁻¹ s⁻¹
